From ChEMBL document CHEMBL1821590, “Novel dihydropyrimidines and its pyrazole derivatives: synthesis and pharmacological screening” (Eur J Med Chem, 2011)
≈ marks a conversion by molar mass, not a printed value.

Columns and labels:
Assay type in all cases: functional
[1] = Antioxidant activity assessed as nitric oxide radical scavenging activity after 150 mins
Method in brief: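 10 mM sodium nitroprusside (4 mL), PBS pH 7.4 (1 mL) and sample or ascorbic acid in DMSO (1 mL, 12.5–100 µg/mL), incubated 150 min at 25 °C. Nitrite detected with sulphanilic acid (5 min) then naphthylethylenediamine (30 min, diffused light). Read at […]. Triplicate. % inhibition = [1 − (Vt/Vc)] × 100. IC50 derived from it.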

[2] = Antioxidant activity assessed as potassium ferricyanide ion reducing power after 20 mins
Method in brief: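 Oyaizu method. Samples or ascorbic acid in DMF (12.5–100 µg/mL) mixed with 0.2 M phosphate buffer pH 6.6 and 1% potassium ferricyanide, 20 min at 50 °C. 10% TCA added, centrifuged. Supernatant mixed with water and 0.1% FeCl3, read at 700 nm. % = [(Vt/Vc) − 1] × 100. IC50 derived.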

[3] = Antioxidant activity assessed as inhibition of lipid peroxidation using egg lecithin liposomes incubated for 1 hr
Method in brief: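 Egg lecithin (3 mg/mL, phosphate buffer pH 7.4) sonicated 10 min to form liposomes. Sample or ascorbic acid (12.5–100 µg/mL) added. Peroxidation induced with FeCl3 and L-ascorbic acid, 1 h at 37 °C. Stopped with HCl/TCA/TBA/BHA, boiled 15 min, centrifuged, supernatant read at 532 nm. Triplicate. % inhibition vs control. IC50 derived.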

[4] = Antioxidant activity assessed as hydrogen peroxide scavenging activity after 10 mins
Method in brief: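 H2O2 (20 mM) in PBS pH 7.4. 1 mL of sample or ascorbic acid in methanol (12.5–100 µg/mL) added to 2 mL H2O2 solution. A230 read after 10 min. % inhibition = [1 − (Vt/Vc)] × 100. Triplicate, averaged. IC50 derived from % inhibition across concentrations.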

[5] = tested on: Candida albicans; assay: Antimicrobial activity against Candida albicans at 25 ug/ml by paper disc method; conditions: read-out: IZ
Method in brief: (§1)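 Paper disc method against A. niger and C. albicans, with compounds at 25, 50 and 100 µg/mL. Amphotericin-B as standard.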

[6] = tested on: Bacillus subtilis; assay: Antimicrobial activity against Bacillus subtilis at 100 ug/ml by agar plate diffusion technique; conditions: read-out: IZ
Method in brief: (§2)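 Agar plate diffusion against E. coli, P. aeruginosa, S. aureus and B. subtilis, with compounds at 25, 50 and 100 µg/mL. Streptomycin as standard.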

[7] = tested on: Candida albicans; assay: Antimicrobial activity against Candida albicans at 50 ug/ml by paper disc method; conditions: read-out: IZ; method in brief: as §1
[8] = tested on: Metaphire posthuma; assay: Anthelmintic activity against Pheretima posthuma assessed as time taken for parasite death at 0.2% w/v
Method in brief: (§3)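 Earthworms (Pheretima posthuma, spelled Perituma posthuma in text) exposed to test compounds at 0.1, 0.2 and 0.5% w/v. Albendazole served as standard, with an untreated control. Paralysis was recorded as the time until worms became motionless, then time to death was recorded, in minutes. Each value is the mean of three determinations with S.D.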

[9] = tested on: Staphylococcus aureus; assay: Antimicrobial activity against Staphylococcus aureus at 50 ug/ml by agar plate diffusion technique; conditions: read-out: IZ; method in brief: as §2
[10] = tested on: Metaphire posthuma; assay: Anthelmintic activity against Pheretima posthuma assessed as time taken for complete parasite paralysis at 0.2% w/v
Method in brief: (§4)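 Earthworms (Pheretima posthuma) exposed to test solutions at 0.1, 0.2 and 0.5% w/v; time in minutes to complete paralysis (worms motionless) recorded. Albendazole as standard. Mean of three determinations ± S.D.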

[11] = tested on: Bacillus subtilis; assay: Antimicrobial activity against Bacillus subtilis at 50 ug/ml by agar plate diffusion technique; conditions: read-out: IZ; method in brief: as §2
[12] = Antiinflammatory activity assessed as inhibition of albumin denaturation at 100 ug/ml by UV-visible spectrophotometry
Method in brief: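 Compounds dissolved in minimal DMF, diluted in PBS pH 7.4 (final DMF <2.5%). 1 mL test solution (100 µg/mL) plus 1 mL 1% albumin in PBS, 15 min at 27 ± 1 °C, then heated 10 min at 60 ± 1 °C. After cooling, turbidity read at 660 nm. % inhibition = [(Vt/Vc) − 1] × 100 against a no-drug control. Triplicate, averaged. Diclofenac standard.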

[13] = tested on: Staphylococcus aureus; assay: Antimicrobial activity against Staphylococcus aureus at 25 ug/ml by agar plate diffusion technique; conditions: read-out: IZ; method in brief: as §2
[14] = tested on: Aspergillus niger; assay: Antimicrobial activity against Aspergillus niger at 25 ug/ml by paper disc method; conditions: read-out: IZ; method in brief: as §1
[15] = tested on: Candida albicans; assay: Antimicrobial activity against Candida albicans at 100 ug/ml by paper disc method; conditions: read-out: IZ; method in brief: as §1
[16] = tested on: Bacillus subtilis; assay: Antimicrobial activity against Bacillus subtilis at 25 ug/ml by agar plate diffusion technique; conditions: read-out: IZ; method in brief: as §2
[17] = tested on: Metaphire posthuma; assay: Anthelmintic activity against Pheretima posthuma assessed as time taken for parasite death at 0.5% w/v; method in brief: as §3
[18] = tested on: Aspergillus niger; assay: Antimicrobial activity against Aspergillus niger at 100 ug/ml by paper disc method; conditions: read-out: IZ; method in brief: as §1
[19] = tested on: Aspergillus niger; assay: Antimicrobial activity against Aspergillus niger at 50 ug/ml by paper disc method; conditions: read-out: IZ; method in brief: as §1
[20] = tested on: Staphylococcus aureus; assay: Antimicrobial activity against Staphylococcus aureus at 100 ug/ml by agar plate diffusion technique; conditions: read-out: IZ; method in brief: as §2
[21] = tested on: Metaphire posthuma; assay: Anthelmintic activity against Pheretima posthuma assessed as time taken for parasite death at 0.1% w/v; method in brief: as §3
[22] = tested on: Metaphire posthuma; assay: Anthelmintic activity against Pheretima posthuma assessed as time taken for complete parasite paralysis at 0.1% w/v; method in brief: as §4
[23] = tested on: Metaphire posthuma; assay: Anthelmintic activity against Pheretima posthuma assessed as time taken for complete parasite paralysis at 0.5% w/v; method in brief: as §4
[24] = tested on: Pseudomonas aeruginosa; assay: Antimicrobial activity against Pseudomonas aeruginosa at 50 ug/ml by agar plate diffusion technique; conditions: read-out: IZ; method in brief: as §2
[25] = tested on: Escherichia coli; assay: Antimicrobial activity against Escherichia coli at 100 ug/ml by agar plate diffusion technique; conditions: read-out: IZ; method in brief: as §2
[26] = tested on: Escherichia coli; assay: Antimicrobial activity against Escherichia coli at 50 ug/ml by agar plate diffusion technique; conditions: read-out: IZ; method in brief: as §2
[27] = tested on: Escherichia coli; assay: Antimicrobial activity against Escherichia coli at 25 ug/ml by agar plate diffusion technique; conditions: read-out: IZ; method in brief: as §2
[28] = tested on: Pseudomonas aeruginosa; assay: Antimicrobial activity against Pseudomonas aeruginosa at 100 ug/ml by agar plate diffusion technique; conditions: read-out: IZ; method in brief: as §2
[29] = tested on: Pseudomonas aeruginosa; assay: Antimicrobial activity against Pseudomonas aeruginosa at 25 ug/ml by agar plate diffusion technique; conditions: read-out: IZ; method in brief: as §2

Row | SMILES | IC50 [1] [µg/mL] | IC50 [2] [µg/mL] | IC50 [3] [µg/mL] | IC50 [4] [µg/mL] | zone of inhibition at 25 µg/mL [5] [mm] | zone of inhibition at 100 µg/mL [6] [mm] | zone of inhibition at 50 µg/mL [7] [mm] | Time [8] [min] | Time [10] [min] | zone of inhibition at 50 µg/mL [11] [mm] | inhibition [12] [%] | zone of inhibition at 25 µg/mL [14] [mm] | zone of inhibition at 100 µg/mL [15] [mm] | zone of inhibition at 25 µg/mL [16] [mm] | Time [17] [min] | zone of inhibition at 100 µg/mL [18] [mm] | zone of inhibition at 50 µg/mL [19] [mm] | Time [21] [min] | Time [22] [min] | Time [23] [min] | other results
1 | O=C1O[C@H]([C@@H](O)CO)C(O)=C1O [ASCORBIC ACID] | 47 (≈ 267 µM) | 31 (≈ 176 µM) | 26 (≈ 148 µM) | 33 (≈ 187 µM) |  |  |  |  |  |  |  |  |  |  |  |  |  |  |  |  | 
2 | Cn1c(NN)nc(-c2cccs2)c(C#N)c1=O | 63 (≈ 255 µM) | 61 (≈ 247 µM) | 68 (≈ 275 µM) | 53 (≈ 214 µM) | 10.7 | 15.4 | 13.8 | 44.42 | 29.13 | 10.1 | 36.4 | 10.2 | 15.9 | 9.27 | 40.3 | 15.9 | 12.8 | 58.24 | 32.35 | 26.13 | zone of inhibition at 50 µg/mL [9]: 10.6 mm; zone of inhibition at 25 µg/mL [13]: 9.12 mm; zone of inhibition at 100 µg/mL [20]: 13.4 mm
3 | Cn1c(NN)nc(-c2cccc(O)c2O)c(C#N)c1=O | 44 (≈ 161 µM) | 34 (≈ 124 µM) | 31 (≈ 113 µM) | 29 (≈ 106 µM) | 9.35 | 22.1 | 13.8 | 63.98 | 48.56 | 14.5 | 28.8 | 7.06 | 18.7 | 11.5 | 60.27 | 15 | 8.44 | 66.22 | 52.22 | 45.65 | zone of inhibition at 50 µg/mL [24]: 10.1 mm; zone of inhibition at 100 µg/mL [25]: 10.2 mm; zone of inhibition at 50 µg/mL [26]: 8.16 mm; zone of inhibition at 25 µg/mL [27]: 8.72 mm; zone of inhibition at 100 µg/mL [28]: 12.9 mm; zone of inhibition at 25 µg/mL [29]: 8.1 mm
4 | CCCSc1ccc2[nH]c(NC(=O)OC)nc2c1 [ALBENDAZOLE] |  |  |  |  |  |  |  | 55.25 | 35.58 |  |  |  |  |  | 53.34 |  |  | 60.36 | 50.38 | 30.57 | 
5 | C[C@@H]1[C@H](O)[C@@H](C)/C=C/C=C/C=C/C=C/C=C/C=C/C=C/[C@H](O[C@@H]2O[C@H](C)[C@@H](O)[C@H](N)[C@@H]2O)C[C@@H]2O[C@](O)(C[C@@H](O)C[C@@H](O)[C@H](O)CC[C@@H](O)C[C@@H](O)CC(=O)O[C@H]1C)C[C@H](O)[C@H]2C(=O)O [AMPHOTERICIN B] |  |  |  |  | 12.9 |  | 15.3 |  |  |  |  | 14.9 | 23.1 |  |  | 26.1 | 17.1 |  |  |  | 
